These results are taken from ChEMBL document CHEMBL4680104, “Structure-Based Optimization of Small-Molecule Inhibitors for the β-Catenin/B-Cell Lymphoma 9 Protein-Protein Interaction” (J Med Chem, 2018).

Active and inactive are the calls of the source. The rule behind the calls is not given here.

For data set [1], the target named is T1, beta-catenin-B-cell lymphoma 9 protein complex (Homo sapiens) (UniProt P35222+O00512). The experiment in a line: Inhibition of protein interaction between beta-catenin /BCL9 in human SW480 cells assessed as reduction in Wnt target genes by measuring cyclin D1 protein expression at 2 to 8 uM incubated for 24 hrs by Western blot analysis. The class given is cell-based. To be noted: dose 2-8 µM. The essentials: (§1)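 SW480 cells at 1 × 10^6 cells/mL were treated with a range of inhibitor concentrations for 24 h. Cells were lysed in Tris/NaCl/NP-40/deoxycholate/SDS buffer with protease inhibitors. Lysates were run on 8% SDS-PAGE and blotted to nitrocellulose. Blots were probed overnight at 4 °C for total β-catenin (mostly the E-cadherin-bound pool), active β-catenin (dephosphorylated S37/T41), cyclin D1, c-myc and β-tubulin. Detection used infrared secondary antibodies. Duplicate.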

Data set [2] can be described thus: Effect on HPRT mRNA expression in human SW480 cells at 1 uM incubated for 24 hrs by qPCR analysis relative to control. Type of data set: ADME, cell-based. The conditions noted are these: read-out: FC. Put shortly:
(§2)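 SW480 cells at 1 × 10^6/mL were treated with inhibitor for 24 h. Total RNA was extracted with TRIzol and cDNA made by first-strand synthesis. SYBR green qPCR used human HPRT primers, with CT values normalised to GAPDH as internal reference. Performed in triplicate.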

A short description of data set [3]: Inhibition of protein interaction between C-terminal 6x-histidine tagged full-length beta-catenin (1 to 781 residues) (unknown origin)/N-terminal biotinylated human E-cadherin (824 to 877 residues) incubated for 1 hr by Alpha-screen competitive inhibition assay. The essentials: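 Full-length β-catenin (residues 1–781) with a C-terminal His6 tag was expressed in E. coli BL21(DE3) after IPTG induction at 20 °C. It was purified by Ni-NTA, anion-exchange and size-exclusion chromatography. For the assay, 40 nM β-catenin was preincubated for 30 min at 4 °C with 5 nM biotinylated BCL9 or 10 nM biotinylated E-cadherin. Inhibitor was then added for 1 h at 4 °C, followed by 10 μg/mL donor and acceptor beads for 1 h at 4 °C. IC50 was obtained by nonlinear fit and converted to Ki by the Nikolovska-Coleska method. Triplicate, mean ± SD.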

A further data set concerns SW480. The experiment in a line: Cytotoxic activity in human SW480 cells at 800 uM incubated for 4 hrs by LDH release assay. The class given is cell-based. To be noted: sw480, 4 h. The essentials:
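SW480 cells were seeded at 2 × 10^4 cells/well and kept overnight at 37 °C. They were then exposed to a range of inhibitor concentrations for 4 h. LDH in the culture supernatant was measured with a diagnostic kit by absorbance at 490 nm. Percent cytotoxicity was calculated from experimental release against maximum release, with background subtracted. Run in triplicate.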

The target in data set [4] is T1, beta-catenin-B-cell lymphoma 9 protein complex (Homo sapiens). The experiment in a line: Inhibition of protein interaction between beta-catenin /BCL9 in human SW480 cells assessed as reduction in Wnt target genes by measuring c-Myc protein expression at 25 to 100 uM incubated for 24 hrs by Western blot analysis. The class given is cell-based. The conditions noted are these: dose 25-100 µM. Put shortly: as §1

Data set [5] has the same target. The experiment in a line: Inhibition of protein interaction between full-length beta-catenin (unknown origin) / full-length BCL9 (unknown origin) in human HCT-116 cells incubated for 24 hrs by co-immunoprecipitation assay. Type of data set: cell-based. Put shortly: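 Intact HCT116 cells at 1 × 10^6/mL were treated with a range of inhibitor concentrations for 24 h. They were then lysed in Tris pH 7.4/NaCl/NP-40/EDTA buffer with protease inhibitors and precleared on A/G agarose. Anti-β-catenin immunoprecipitation ran overnight at 4 °C, with A/G capture for 3 h and five washes. Samples were run on 8% SDS-PAGE and immunoblotted for BCL9 and E-cadherin.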

Data set [6] is described as follows: Effect on HPRT mRNA expression in human SW480 cells at 25 uM incubated for 24 hrs by qPCR analysis relative to control. The class given is ADME, cell-based. The conditions noted are these: read-out: FC. Put shortly:
as §2

Data set [7] in a line: Effect on HPRT mRNA expression in human SW480 cells at 50 uM incubated for 24 hrs by qPCR analysis relative to control. Type of data set: ADME, cell-based. The conditions noted are these: read-out: FC. Put shortly:
as §2

A short description of data set [8]: Drug level in human HCT-116 cells assessed as cell membrane bound compound level at 50 uM incubated for 6 hrs at 4 degC in presence of DMEM media with 10% FBS. Type of data set: ADME, cell membranes. To be noted: hct-116, 6 h. Put shortly:
(§3)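 Cells were incubated with 50 μM compound for 6 h in 5 mL DMEM with 10% FBS, at 37 °C or at 4 °C. Cell-bound compound was quantified by a previously described method and expressed as nmol per million cells. The 4 °C incubation was used to estimate binding to the cell membrane through nonspecific association.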

Data set [9] is described as follows: Drug level in human HCT-116 cells assessed as per million cells at 50 uM incubated for 6 hrs at 4 degC in presence of DMEM media with 10% FBS. The class given is ADME, cell-based. To be noted: hct-116, 6 h. Put shortly:
as §3

Data set [10] is described as follows: Effect on HPRT mRNA expression in human SW480 cells at 8 uM incubated for 24 hrs by qPCR analysis relative to control. Type of data set: ADME, cell-based. To be noted: read-out: FC. The essentials:
as §2

On to `Cl.Cl.O=C(Nc1ccc(O[C@H]2CCNC2)c(-c2ccc(F)cc2)c1)c1ccc(O[C@H]2CCNC2)c(-c2ccc3ccsc3c2)c1`, for which the inhibition result in data set [1] is “Active”. Further, the fold induction at 1 µM in [2] stood at 1.09.
Take `Cl.Cl.O=C(Nc1ccc(O[C@@H]2CCNC2)c(-c2cccc(-c3nn[nH]n3)c2)c1)c1ccc(O[C@H]2CCNC2)c(-c2ccc(F)c(F)c2)c1`: the inhibition constant Ki in data set [3] is more than 915 µM. Also, the Activity result with SW480 is reported as “Non-Toxic”. For the same compound, in data set [4], the inhibition entry is “Active”. Also, the inhibition entry in [5] is “Dose-dependent effect”. Moreover, the fold induction at 25 µM in [6] amounted to 0.99. In [7], the fold induction at 50 µM worked out at 0.979. Besides, the Drug uptake in [8] is recorded as 77%; in data set [9] it was 5.1 nmol.
`Cc1cc(F)ccc1-c1cc(NC(=O)c2ccc(O[C@H]3CCNC3)c(-c3ccc(F)c(F)c3)c2)ccc1O[C@H]1CCNC1.Cl.Cl`: the fold induction at 8 µM in data set [10] turned out to be 0.124.
